This is an account of results in PubChem BioAssay.

Unmarked numbers belong to inactive results. Inconclusive results are not listed. Active and inactive are the calls of the source.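 How the source made its calls, unless noted: active means inhibition over a set limit, the all-compound mean plus 3 SD, in both replicate runs; inconclusive means over that limit in just one replicate run; inactive means at or under that limit in both runs.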

Experiment [1] is described as follows: S. cerevisiae growth inhibition in permissive medium (OD615), pilot counter-assay for S. cerevisiae lifespan shortening project, permissive growth control (AID 705;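 active means growth inhibition above 25% in both replicates, a cutoff set 3 SD above the mean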). The conditions noted are these: OD615, 24 h, at 10 µM, stronger effect = higher value. In a few lines:
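assay system = Saccharomyces cerevisiae strain carrying genetically modified DeaD replicative-lifespan system | medium = SC raffinose/galactose permissive medium | dosing = 10 µM single dose, 0.25% DMSO | schedule = 24 h compound exposure at 30 °C after 4 h pre-growth | measured by = OD at 615 nm | read-out basis = growth inhibition from lowered OD615 after 24 h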

Experiment [2] in a line: S. cerevisiae growth inhibition in restrictive medium, OD615, pilot screen, restrictive growth control, yeast lifespan reduction project (AID 706;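 active means growth inhibition above a set limit, 3 SD over mean compound inhibition, in both replicates, cut at about 43% in these data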). The following applies: OD615, 48 h, at 10 µM, stronger effect = higher value. The essentials: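 Buffer or medium: CSMM-D glucose medium. Material: genetically modified Saccharomyces cerevisiae, DeaD replicative lifespan assay strain. Times: 48 h compound exposure at 30 °C. Measured by: optical density at 615 nm.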

Experiment [3] is described as follows: doxorubicin toxicity protection in MRP-1 cells – H69AR cells, CellTiter-Glo, duplicate, MRP-1 activator project, pilot screen (AID 807;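 active means viability increase at or above a cutoff of the median across tested compounds plus 3 SD, cut at about 8.5% in these data, passing the limit was not always enough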;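 further: compound pretreatment 18-22 h then 72 h combined with doxorubicin; 0% = doxorubicin alone and 100% = vehicle without doxorubicin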). The following applies: H69AR viability with doxorubicin, CellTiter-Glo luminescence; at 10 µM; stronger effect = higher value.
Experiment [4] is described as follows: viability of HCT116 without oncogenic beta-catenin – human colon tumor cells, pilot screen (AID 823;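 active means cell viability at or below a set limit in both duplicate runs, the limit being the all-compound median minus 4 SD, cut at about 23% in these data, passing the limit was not always enough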;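 further: 0% = wells killed by 20 µM Hyamine and 100% = untreated DMSO cell wells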). The conditions noted are these: HCT116 beta-catenin knockout viability, CellTiter-Glo, 60 h; at 10 µM; stronger effect = lower value. A general note: Cellular ATP, detected with luciferase, serves as a proxy for viable cell number.
Experiment [5] can be described thus: viability of PTEN-null HCT116 cells – cell-based, HCT116 clonal line, CellTiter-Glo, pilot screen (AID 824;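 active means viability at or below 27.92% in each of two runs, the all-compound median minus 4 SD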;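 further: 0% = 20 µM Hyamine control and 100% = vehicle cell control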). The conditions noted are these: HCT116 PTEN-deleted viability, 60 h, at 10 µM, stronger effect = lower value.
The nature of experiment [6]: RAM pathway blockade in budding yeast – dse1pr::URA3 reporter, 5-FOA selection, pilot screen (AID 869).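 Further: 0% = DMSO wells with no growth and 100% = 10 µM 1-NA-PP1 with full growth; RAM network block rescues cells from 5-FOA so hits raise OD615 growth.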 The conditions noted are these: S. cerevisiae dse1pr::URA3 5-FOA growth, OD615, 2 d; at 10 µM; stronger effect = higher value; strain carries analog-sensitive mutant Cbk1 kinase.
A short description of experiment [7]: RAM signaling pathway blockade in yeast – S. cerevisiae, Pdr1DBD-CYC8 efflux-inhibited sensitized strain, primary screen (AID 1298;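 active means RAM network inhibition above 8.4% in each of two replicates, 3 SD over the compound average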;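 further: 0% = DMSO untreated cells without growth and 100% = 10 µM 1-NA-PP1 full growth; higher means more yeast growth rescued from 5-FOA killing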). The following applies: S. cerevisiae cbk1-as DSE1-URA3 strain, 5-FOA growth OD615, 2 d; at 50 µM; stronger effect = higher value.

Broadly, the viability is a read-out of living cells in per cent, often relative to untreated cells. The term inhibition denotes how much of the control response was suppressed. In the case of `O=C(O)CSc1cccc2cccc(C(=O)O)c12`, the growth inhibition in experiment [1] is -0.49%; in experiment [2] it was 4.41%. Further, the viability increase in experiment [3] is -2.27%. Moreover, the viability was 105% in experiment [4] and 101% in experiment [5]. In addition, the inhibition in experiment [6] is 1.54%. In addition, the RAM network inhibition in experiment [7] is 1.15%.
Turning to `CCN(CC)CCOc1ccc(Br)cc1`, the growth inhibition was -12.9% in experiment [1] and -12.2% in experiment [2]. The viability increase in experiment [3] was -0.72%. Besides, the viability in experiment [4] was 90.1%; in experiment [5], 103%. Besides, the inhibition in experiment [6] is 1.24%. For the same compound, in experiment [7], the RAM network inhibition is 1.1%.
As for `COc1ccc(Nc2ncnc3c2cnn3Cc2ccccc2)cc1`, the values for the growth inhibition in experiment [1] and in experiment [2] were -28.7% and 3.04%, respectively. Also, in experiment [3], the viability increase is 1.14%. For the same compound, the viability in experiment [4] was 88.9%. In experiment [6], the inhibition was 1%. Besides, the RAM network inhibition in experiment [7] was 3.74%.
Consider `Nc1ccc2nc3n(c(=O)c2c1)CCC3`, for which the growth inhibition in experiment [1] was -2.62%; in experiment [2], 4.83%. Besides, the viability increase in experiment [3] was 1.87%. The figures for the viability in experiment [4] and in experiment [5] were 104% and 108%, respectively. In addition, in experiment [6], the inhibition was 1.44%. In addition, the RAM network inhibition in experiment [7] was 3.92%.
`Cc1cc(OCC(=O)Nc2cc(-c3nn4c(C)nnc4s3)ccc2C)ccc1Cl`: the growth inhibition is 2.82% in experiment [1] and 27.5% in experiment [2]. In experiment [3], the viability increase was -0.6%. Further, the viability in experiment [4] was 95.6%; in experiment [5] it was 82%. The inhibition in experiment [6] is 2.49%. Further, in experiment [7], the RAM network inhibition was 6.32%.
Take `CCOC(=O)C1CCCN(C(=O)CC(C)c2ccccc2)C1` (stereo unspecified): the results for the growth inhibition in experiment [1] and in experiment [2] were -14.4% and -0.005%, respectively. Besides, the viability increase in experiment [3] is -1.25%. Moreover, in experiment [4], the viability is 104%. For the same compound, the inhibition in experiment [6] is 1.57%. Moreover, the RAM network inhibition in experiment [7] is 3.91%.
As to `Cc1cccn2c(=O)c3cc(C(=O)NCCCN4CCOCC4)n(C)c3nc12`, the results for the growth inhibition in experiment [1] and in experiment [2] were -4.96% and -3.14%, respectively. The viability increase in experiment [3] is 0.44%. Besides, the viability in experiment [4] and in experiment [5] was 93.1% in each case. The inhibition in experiment [6] was 1.06%. Besides, the RAM network inhibition in experiment [7] was 0.37%.
For `CCC(C)NC(=O)CN(c1ccc2c(c1)OCO2)S(=O)(=O)c1c(C)n[nH]c1C` (stereo unspecified), the growth inhibition is -12.1% in experiment [1] and -7.16% in experiment [2]. Also, the viability increase in experiment [3] is -1.79%. For the same compound, the viability is 107% in experiment [4] and 99.4% in experiment [5]. Besides, the inhibition in experiment [6] is 1.34%. In experiment [7], the RAM network inhibition is 2.93%.
As to `Cc1nc(S(=O)(=O)c2ccc(Cl)cc2)c(NCc2ccccc2)o1`, the values for the growth inhibition in experiment [1] and in experiment [2] were -6.92% and -2.45%, respectively. Also, the viability increase in experiment [3] is -0.96%. Besides, the viability in experiment [4] was 94.5%; in experiment [5], 95.5%. Moreover, in experiment [6], the inhibition is 2.39%. The RAM network inhibition in experiment [7] was 4.59%.
Take `O=C(Nc1nn[nH]n1)c1cccc(Oc2ccccc2)c1`: the growth inhibition in experiment [1] was -18.5%; in experiment [2], 8.51%. In experiment [3], the viability increase was -0.81%. The viability in experiment [4] is 96.5%. In experiment [6], the inhibition was 3.22%. Besides, the RAM network inhibition in experiment [7] is 7.27%.
Consider `CCOC(=O)c1c(NC(=O)c2ccc(Cl)s2)sc(C)c1C`, for which the growth inhibition is -6.9% in experiment [1] and -11.2% in experiment [2]. In addition, the viability increase in experiment [3] was -8.89%. Moreover, the viability in experiment [4] was 12.6% (active). Besides, in experiment [6], the inhibition is 2.4%. Further, in experiment [7], the RAM network inhibition is 5.6%.
Regarding `CCC(=O)Nc1cc(C)c(NC(=O)c2ccco2)cn1`, the values for the growth inhibition in experiment [1] and in experiment [2] were -18.1% and -13.9%, respectively. The viability increase in experiment [3] is 0.56%. For the same compound, in experiment [4], the viability is 98.5%. The inhibition in experiment [6] was 1.52%. The RAM network inhibition in experiment [7] was 4.21%.
On to `Cn1ccnc1SCC(=O)NC1CCCCC1`, for which the growth inhibition is -11.1% in experiment [1] and -7.09% in experiment [2]. In experiment [3], the viability increase is -0.96%. Moreover, in experiment [4], the viability is 100%. The inhibition in experiment [6] is 3.6%. Also, the RAM network inhibition in experiment [7] is 1.87%.
Consider `Cc1ccc(C(=O)N2CCN(C)CC2)cc1S(=O)(=O)N1CCCCC1`, for which the growth inhibition in experiment [1] is 0.05%; in experiment [2] it was -11.5%. Moreover, the viability increase in experiment [3] was -2.65%. Further, the viability in experiment [4] was 90.1%. In experiment [6], the inhibition is 1.31%. Further, in experiment [7], the RAM network inhibition was 0.57%.
`COc1ccc(CC(=O)Nc2cc(C)c3c(=O)oc4ccccc4c3n2)cc1`: the growth inhibition in experiment [1] was -2.25%; in experiment [2], 1.88%. Also, the viability increase in experiment [3] is -4.14%. Besides, the viability in experiment [4] is 75.3%. For the same compound, the inhibition in experiment [6] was 4.06%. Further, the RAM network inhibition in experiment [7] was 7.11%.
Consider `COc1ccc(N2CC(O)=C(c3nc(C)cs3)C2=N)cc1`, for which the results for the growth inhibition in experiment [1] and in experiment [2] were 8.87% and 5.31%, respectively. Also, the viability increase in experiment [3] was -4.67%. Besides, the viability in experiment [4] is 96.7%. The inhibition in experiment [6] was 1.6%. For the same compound, the RAM network inhibition in experiment [7] was 3.27%.
With `CCOC(=O)Nc1cc(C(=O)OCC)c(C)nc1C`, the growth inhibition in experiment [1] was -8.02%; in experiment [2], -10%. Further, in experiment [3], the viability increase was -1.85%. Moreover, the viability in experiment [4] was 98.7%. In experiment [6], the inhibition is 1.25%. The RAM network inhibition in experiment [7] is 0.73%.
`COc1ccc(N2CCN(C(=O)Cn3c(=O)[nH]c4ccsc4c3=O)CC2)cc1`: the growth inhibition in experiment [1] is -15.3%; in experiment [2], -12.4%. For the same compound, the viability increase in experiment [3] is -3.44%. Also, the viability in experiment [4] was 99.7%. The inhibition in experiment [6] is 0.99%. The RAM network inhibition in experiment [7] was 3.59%.
Consider `Cc1cccc(NC(=O)Cn2cnc3c(cnn3-c3ccc(F)cc3)c2=O)c1C`, for which the growth inhibition in experiment [1] was -1.04%; in experiment [2], -2.65%. In addition, the viability increase in experiment [3] is -8.31%. For the same compound, the viability in experiment [4] is 29.6%. Besides, the inhibition in experiment [6] is 0.735%. For the same compound, the RAM network inhibition in experiment [7] was 2.47%.
